{
  "source": "paper PMC3215888",
  "about": "(Cancer Chemotherapy and Pharmacology, 2011)",
  "key": {"[1]": {"tested_on": "CHLA-32 Ewing sarcoma cell line", "experiment": "DIMSCAN in vitro testing, 96 h", "type": "cell-based", "conditions": "for IC50: 96 h", "method_in_brief": "(§1)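 Neuroblastoma and Ewing sarcoma lines, STR-verified and maintained as in the originators' reports. Exposed for 96 h to test compound (DMSO stock diluted in medium) at 1 nM–10 μM. Viable cells quantified by fluorescein diacetate fluorescence with DIMSCAN digital image microscopy. Absolute IC50 = concentration giving 50% growth inhibition vs controls. Relative IC50 = concentration giving 50% of the maximum inhibitory effect.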"}, "[2]": {"tested_on": "neuroblastoma cell lines", "experiment": "DIMSCAN in vitro testing, 96 h, neuroblastoma panel", "type": "cell-based", "method_in_brief": "as §1"}, "[3]": {"tested_on": "CHLA-9 Ewing sarcoma cell line", "experiment": "DIMSCAN in vitro testing, 96 h", "type": "cell-based", "conditions": "for IC50: 96 h", "method_in_brief": "as §1"}, "[4]": {"tested_on": "SK-N-BE(1) neuroblastoma cell line", "experiment": "DIMSCAN in vitro testing, 96 h", "type": "cell-based", "conditions": "for IC50: Neuroblastoma cell, 96 h"}, "[5]": {"tested_on": "Aurora kinase A", "conditions": "cited from earlier work"}, "[6]": {"tested_on": "NB-SD Neuroblastoma xenograft", "type": "in vivo, mice", "method_in_brief": "(§2)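 Female CB17 scid mice bearing subcutaneous tumors, 10 per group. Dosed by oral gavage twice daily, 5 days weekly for 6 weeks, at 20.8, 10.4, 5.2 or 2.6 mg/kg, in 10% 2-hydroxypropyl-β-cyclodextrin/1% sodium bicarbonate. Event = quadrupled tumor volume; EFS by Kaplan–Meier, exact log-rank test. Per-mouse scores PD/SD/PR (≥50% regression)/CR (<0.10 cm3)/MCR; group median reported. PR, CR and MCR count as objective responses.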"}, "[7]": {"tested_on": "ALL xenograft models", "experiment": "Objective responses across the ALL xenograft panel", "type": "in vivo, mice", "method_in_brief": "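Female NOD/scid mice inoculated intravenously with leukemia cells, 8 per group. Test compound suspended in 10% 2-hydroxypropyl-β-cyclodextrin/1% sodium bicarbonate in water. Given by oral gavage twice daily, 5 days weekly for 3 weeks, at 20.8, 10.4, 5.2 or 2.6 mg/kg. Blood %hCD45 of leukocytes tracked; event = hCD45 reaching 25%. EFS by Kaplan–Meier, exact log-rank vs controls. Median group response from individual scores.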"}, "[8]": {"tested_on": "Rh65 ALV Rhabdomyosarcoma xenograft", "type": "in vivo, mice", "method_in_brief": "as §2"}, "[9]": {"tested_on": "SK-N-AS Neuroblastoma xenograft", "type": "in vivo, mice", "conditions": "20.8 mg/kg", "method_in_brief": "as §2"}},
  "note": "Where two headings read alike, the source gives them in different places.",
  "data": [
    {"compound": "COc1cc(Nc2ncc3c(n2)-c2ccc(Cl)cc2C(c2c(F)cccc2OC)=NC3)ccc1C(=O)O", "note": "[MLN8237]", "values": [
      {"measurement": "IC50", "setting": "[1]; read-out: Absolute IC50", "value": 136, "unit": "nM"},
      {"measurement": "IC50", "setting": "[1]; read-out: Relative IC50", "value": 92, "unit": "nM"},
      {"measurement": "Ymin", "setting": "[1]; CHLA-32, minimum T/C", "value": 13.1, "unit": "%"},
      {"measurement": "IC50", "setting": "[2]; Neuroblastoma cell, read-out: relative IC50 values, neuroblastoma panel", "value": 23, "unit": "nM"},
      {"measurement": "median Ymin, neuroblastoma cell lines", "setting": "[2]; median of neuroblastoma panel", "value": 10.4, "unit": "%"},
      {"measurement": "IC50", "setting": "[3]; read-out: Absolute IC50", "value": 18, "unit": "nM"},
      {"measurement": "IC50", "setting": "[3]; read-out: Relative IC50", "value": 16, "unit": "nM"},
      {"measurement": "Ymin", "setting": "[3]; CHLA-9, minimum T/C", "value": 4.2, "unit": "%"},
      {"measurement": "IC50", "setting": "[4]; read-out: Absolute IC50", "value": 28, "unit": "nM"},
      {"measurement": "IC50", "setting": "[4]; read-out: Relative IC50", "value": 24, "unit": "nM"},
      {"measurement": "Ymin", "setting": "[4]; SK-N-BE(1), minimum T/C", "value": 4.0, "unit": "%"},
      {"measurement": "specificity for Aurora kinase A inhibition versus Aurora kinase B", "setting": "[5]", "value": 200, "unit": "fold"},
      {"measurement": "EFS T/C", "setting": "[6]; 2.6 mg/kg", "value": 1.6},
      {"measurement": "EFS activity", "setting": "[6]; 2.6 mg/kg", "value": "Low"},
      {"measurement": "Estimate of median time to event", "setting": "[6]; 2.6 mg/kg", "value": 15.2, "unit": "days"},
      {"measurement": "Median group response", "setting": "[6]; 2.6 mg/kg", "value": "PD1 (if the TGD value ≤1.5, that mouse was considered PD1)"},
      {"measurement": "Response activity", "setting": "[6]; 2.6 mg/kg", "value": "Low"},
      {"measurement": "Tumor volume T/C", "setting": "[6]; 2.6 mg/kg", "value": 0.59},
      {"measurement": "Median RTV/hCD45 at end of study", "setting": "[6]; 2.6 mg/kg", "value": ">4"},
      {"measurement": "EFS T/C", "setting": "[6]; 5.2 mg/kg", "value": 2.2},
      {"measurement": "EFS activity", "setting": "[6]; 5.2 mg/kg", "value": "Int"},
      {"measurement": "Estimate of median time to event", "setting": "[6]; 5.2 mg/kg", "value": 20.9, "unit": "days"},
      {"measurement": "Median group response", "setting": "[6]; 5.2 mg/kg", "value": "PD2 (if the TGD value >1.5, the mouse was considered PD2)"},
      {"measurement": "Response activity", "setting": "[6]; 5.2 mg/kg", "value": "Int"},
      {"measurement": "Tumor volume T/C", "setting": "[6]; 5.2 mg/kg", "value": 0.60},
      {"measurement": "Median RTV/hCD45 at end of study", "setting": "[6]; 5.2 mg/kg", "value": ">4"},
      {"measurement": "EFS T/C", "setting": "[6]; 10.4 mg/kg", "value": 3.9},
      {"measurement": "EFS activity", "setting": "[6]; 10.4 mg/kg", "value": "Int"},
      {"measurement": "Estimate of median time to event", "setting": "[6]; 10.4 mg/kg", "value": 37.5, "unit": "days"},
      {"measurement": "Median group response", "setting": "[6]; 10.4 mg/kg", "value": "PD2 (if the TGD value >1.5, the mouse was considered PD2)"},
      {"measurement": "Response activity", "setting": "[6]; 10.4 mg/kg", "value": "Int"},
      {"measurement": "Tumor volume T/C", "setting": "[6]; 10.4 mg/kg", "value": 0.50},
      {"measurement": "Median RTV/hCD45 at end of study", "setting": "[6]; 10.4 mg/kg", "value": ">4"},
      {"measurement": "EFS T/C", "setting": "[6]; 20.8 mg/kg", "value": ">4.4"},
      {"measurement": "EFS activity", "setting": "[6]; 20.8 mg/kg", "value": "High"},
      {"measurement": "Response activity", "setting": "[6]; 20.8 mg/kg", "value": "Int"},
      {"measurement": "Tumor volume T/C", "setting": "[6]; 20.8 mg/kg", "value": 0.47},
      {"measurement": "Median RTV/hCD45 at end of study", "setting": "[6]; 20.8 mg/kg", "value": 0.9},
      {"measurement": "ALL xenografts classified as objective responses", "setting": "[7]; 0.25MTD, three models", "value": "two out of three"},
      {"measurement": "response in ALL models", "setting": "[7]; 0.5MTD, three models", "value": "CR in each of three ALL models"},
      {"measurement": "ALL xenografts with objective responses, of 3 tested", "setting": "[7]; MTD 20.8 mg/kg", "value": 3},
      {"measurement": "EFS T/C", "setting": "[8]; 2.6 mg/kg", "value": 2.1},
      {"measurement": "EFS activity", "setting": "[8]; 2.6 mg/kg", "value": "Int"},
      {"measurement": "Estimate of median time to event", "setting": "[8]; 2.6 mg/kg", "value": 22.9, "unit": "days"},
      {"measurement": "Median group response", "setting": "[8]; 2.6 mg/kg", "value": "PD2 (if the TGD value >1.5, the mouse was considered PD2)"},
      {"measurement": "Response activity", "setting": "[8]; 2.6 mg/kg", "value": "Int"},
      {"measurement": "Tumor volume T/C", "setting": "[8]; 2.6 mg/kg", "value": 0.31},
      {"measurement": "Median RTV/hCD45 at end of study", "setting": "[8]; 2.6 mg/kg", "value": ">4"},
      {"measurement": "EFS T/C", "setting": "[8]; 5.2 mg/kg", "value": 3.7},
      {"measurement": "EFS activity", "setting": "[8]; 5.2 mg/kg", "value": "Int"},
      {"measurement": "Estimate of median time to event", "setting": "[8]; 5.2 mg/kg", "value": 39.3, "unit": "days"},
      {"measurement": "Median group response", "setting": "[8]; 5.2 mg/kg", "value": "PD2 (if the TGD value >1.5, the mouse was considered PD2)"},
      {"measurement": "Response activity", "setting": "[8]; 5.2 mg/kg", "value": "Int"},
      {"measurement": "Tumor volume T/C", "setting": "[8]; 5.2 mg/kg", "value": 0.19},
      {"measurement": "Median RTV/hCD45 at end of study", "setting": "[8]; 5.2 mg/kg", "value": ">4"},
      {"measurement": "EFS T/C", "setting": "[8]; 10.4 mg/kg", "value": ">3.9"},
      {"measurement": "EFS activity", "setting": "[8]; 10.4 mg/kg", "value": "Int"},
      {"measurement": "Median group response", "setting": "[8]; 10.4 mg/kg", "value": "PD2 (if the TGD value >1.5, the mouse was considered PD2)"},
      {"measurement": "Response activity", "setting": "[8]; 10.4 mg/kg", "value": "Int"},
      {"measurement": "Tumor volume T/C", "setting": "[8]; 10.4 mg/kg", "value": 0.11},
      {"measurement": "Median RTV/hCD45 at end of study", "setting": "[8]; 10.4 mg/kg", "value": 3.2},
      {"measurement": "EFS T/C", "setting": "[8]; 20.8 mg/kg", "value": ">3.9"},
      {"measurement": "EFS activity", "setting": "[8]; 20.8 mg/kg", "value": "High"},
      {"measurement": "Median group response", "setting": "[8]; 20.8 mg/kg", "value": "MCR"},
      {"measurement": "Response activity", "setting": "[8]; 20.8 mg/kg", "value": "High"},
      {"measurement": "Tumor volume T/C", "setting": "[8]; 20.8 mg/kg", "value": 0.01},
      {"measurement": "Median RTV/hCD45 at end of study", "setting": "[8]; 20.8 mg/kg", "value": 0.0},
      {"measurement": "EFS T/C", "setting": "[9]", "value": 1.4},
      {"measurement": "EFS activity", "setting": "[9]", "value": "Low"},
      {"measurement": "Estimate of median time to event", "setting": "[9]", "value": 7.6, "unit": "days"},
      {"measurement": "Median group response", "setting": "[9]", "value": "PD1 (if the TGD value ≤1.5, that mouse was considered PD1)"},
      {"measurement": "Response activity", "setting": "[9]", "value": "Low"},
      {"measurement": "Tumor volume T/C", "setting": "[9]", "value": 0.71},
      {"measurement": "Median RTV/hCD45 at end of study", "setting": "[9]; RTV", "value": ">4"}
    ]}
  ]
}
